According to ChEMBL document CHEMBL1142419, “Antimycobacterial activities of novel 2-(sub)-3-fluoro/nitro-5,12-dihydro-5-oxobenzothiazolo[3,2-a]quinoline-6-carboxylic acid” (Bioorg Med Chem, 2008):
In brackets after ≈: the same amount, converted by molar mass.

How the values were obtained:
[1] = tested on: Mycobacterium tuberculosis; assay: Antimycobacterial activity against Mycobacterium tuberculosis H37Rv by agar dilution method; format: functional
Method in brief: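 MIC by agar dilution on Middlebrook 7H11 agar supplemented with OADC, following an NCCLS-like procedure, run in duplicate. The MDR-TB clinical isolate was resistant to isoniazid, rifampicin, ethambutol and ofloxacin.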

[2] = tested on: Mycolicibacterium smegmatis; assay: Antimycobacterial activity against Mycobacterium smegmatis MC2 by agar dilution method; format: functional
Method in brief: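 Agar dilution on Middlebrook 7H11 agar supplemented with OADC, following an NCCLS-like procedure; MIC determined in duplicate against M. smegmatis ATCC 14468 (MC²).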

Vero = assay: Cytotoxicity against african green monkey Vero cells after 72 hrs by MTT assay; format: cell-based; details: Chlorocebus sabaeus
Method in brief: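 Vero mammalian cells were exposed to compounds for 72 h, with testing at 62.5 µg/ml. Viability was read as cellular conversion of MTT to formazan (non-radioactive cell proliferation kit), and IC50 was reported.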

Mus musculus [3] = assay: Phototoxicity in Swiss albino mouse assessed as ear thickness at 140 mg/kg, po after 4 hrs of irradiation; format: organism-based; set-up: dose 140 mg/kg, route oral; details: in vivo
Method in brief: (§1)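 Female Swiss albino mice (about 2 months, 20–25 g), fasted at least 18 h, received a single oral gavage of 140 mg/kg. Groups: six per group; lomefloxacin HCl 140 mg/kg; vehicle 0.5% aqueous sodium carboxymethylcellulose at 10 ml/kg. Mice were UV-irradiated for 4 h (about 18 J/cm²). Both ears were scored for erythema, edema and ear thickness (left/right averaged) pre-dose, at end of irradiation, and at about 24, 48, 72 and 96 h. Ear thickness change from baseline was tested by Student's t-tests.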

Mus musculus [4] = assay: Phototoxicity in Swiss albino mouse assessed as ear thickness at 140 mg/kg, po after 24 hrs of irradiation; format: organism-based; set-up: dose 140 mg/kg, route oral; details: in vivo; method in brief: as §1
Mus musculus [5] = assay: Phototoxicity in Swiss albino mouse assessed as ear thickness at 140 mg/kg, po after 48 hrs of irradiation; format: organism-based; set-up: dose 140 mg/kg, route oral; details: in vivo; method in brief: as §1
Mus musculus [6] = assay: Phototoxicity in Swiss albino mouse assessed as ear thickness at 140 mg/kg, po after 72 hrs of irradiation; format: organism-based; set-up: dose 140 mg/kg, route oral; details: in vivo; method in brief: as §1
Mus musculus [7] = assay: Phototoxicity in Swiss albino mouse assessed as ear thickness at 140 mg/kg, po after 96 hrs of irradiation; format: organism-based; set-up: dose 140 mg/kg, route oral; details: in vivo; method in brief: as §1
Mus musculus [8] = assay: Phototoxicity in Swiss albino mouse assessed as erythema incidence at 140 mg/kg, po after 4 hrs of irradiation; format: organism-based; set-up: dose 140 mg/kg, route oral; details: in vivo; method in brief: as §1
Mus musculus [9] = assay: Phototoxicity in Swiss albino mouse assessed as erythema incidence at 140 mg/kg, po after 24 hrs of irradiation; format: organism-based; set-up: dose 140 mg/kg, route oral; details: in vivo; method in brief: as §1
Mus musculus [10] = assay: (§2) Phototoxicity in Swiss albino mouse assessed as erythema incidence at 140 mg/kg, po after 48 hrs of irradiation; format: organism-based; set-up: dose 140 mg/kg, route oral; details: in vivo; method in brief: as §1
Mus musculus [11] = assay: as §2; format: organism-based; set-up: dose 140 mg/kg, route oral; details: in vivo; method in brief: as §1; remark: listed apart in the source
Mus musculus [12] = assay: Phototoxicity in Swiss albino mouse assessed as erythema incidence at 140 mg/kg, po after 96 hrs of irradiation; format: organism-based; set-up: dose 140 mg/kg, route oral; details: in vivo; method in brief: as §1
[13] = tested on: Mycobacterium tuberculosis; assay: Antimycobacterial activity against Mycobacterium tuberculosis ATCC 35801 infected in CD1 mouse assessed as bacterial load in lung at 25 mg/kg, ip after 10 days; format: functional; details: route intraperitoneal
Method in brief: (§3)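 Six-week-old female CD-1 mice, six per group, infected intravenously via caudal vein with ~10⁷ viable M. tuberculosis ATCC 35801. Intraperitoneal dosing began 10 days after inoculation and ran 10 days. On day 35 post-infection, spleens and right lungs were removed and homogenized. Serial 10-fold dilutions were plated on 7H10 agar (37 °C, ambient air, 4 weeks). Log CFU compared against vehicle-treated controls.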

[14] = tested on: Mycobacterium tuberculosis; assay: Antimycobacterial activity against Mycobacterium tuberculosis ATCC 35801 infected in CD1 mouse assessed as bacterial load in spleen at 25 mg/kg, ip after 10 days; format: functional; details: route intraperitoneal; method in brief: as §3
[15] = Inhibition of Mycobacterium smegmatis DNA gyrase supercoiling activity; set-up: species or system Mycolicibacterium smegmatis

SMILES	MIC [1] [µM]	MIC [2] [µM]	IC50 (Vero) [µM]	other results
CC(C)(C)NC(=O)C1c2ccccc2CCN1c1cc2c(cc1F)c(=O)c(C(=O)O)c1sc3ccccc3n12 (centres undefined)	2.87 (≈ 1.56 µg/mL)	46 (≈ 25 µg/mL)	115	
COc1cc2c(cc1OC)CN(c1cc3c(cc1F)c(=O)c(C(=O)O)c1sc4ccccc4n13)CC2	1.55 (≈ 0.782 µg/mL)	6.2 (≈ 3.13 µg/mL)	> 124	
O=C(O)c1c(=O)c2cc(F)c(N3CCSCC3)cc2n2c1sc1ccccc12	3.76 (≈ 1.56 µg/mL)	7.55 (≈ 3.13 µg/mL)		
CN1CCN(c2cc3c(cc2[N+](=O)[O-])c(=O)c(C(=O)O)c2sc4ccccc4n23)CC1c1ccccc1 (centres undefined)	12.2 (≈ 6.25 µg/mL)	97.2 (≈ 50 µg/mL)		
O=C(O)c1c(=O)c2cc([N+](=O)[O-])c(N3CCN(C(=O)c4ccco4)CC3)cc2n2c1sc1ccccc12	6.04 (≈ 3.13 µg/mL)	48.2 (≈ 25 µg/mL)		
CCN(CC)C(=O)C1CCCN(c2cc3c(cc2[N+](=O)[O-])c(=O)c(C(=O)O)c2sc4ccccc4n23)C1 (centres undefined)	2.99 (≈ 1.56 µg/mL)	95.7 (≈ 50 µg/mL)	59.8	
O=C(O)c1c(=O)c2cc([N+](=O)[O-])c(N3CCN(Cc4ccc5c(c4)OCO5)CC3)cc2n2c1sc1ccccc12	5.6 (≈ 3.13 µg/mL)	44.8 (≈ 25 µg/mL)	112	
CN1CCN(c2cc3c(cc2F)c(=O)c(C(=O)O)c2sc4ccccc4n23)CC1c1ccccc1 (centres undefined)	12.8 (≈ 6.25 µg/mL)	103 (≈ 50 µg/mL)		
CC(C)(C)OC(=O)NC1C2CN(c3cc4c(cc3[N+](=O)[O-])c(=O)c(C(=O)O)c3sc5ccccc5n34)CC21 (centres undefined)	2.91 (≈ 1.56 µg/mL)	93.2 (≈ 50 µg/mL)	58.2	
CC1CN(c2cc3c(cc2F)c(=O)c(C(=O)O)c2sc4ccccc4n23)CC(C)O1 (centres undefined)	7.34 (≈ 3.13 µg/mL)	29.3 (≈ 12.5 µg/mL)		
Cc1onc(-c2c(F)cccc2F)c1C(=O)N1CCN(c2cc3c(cc2[N+](=O)[O-])c(=O)c(C(=O)O)c2sc4ccccc4n23)CC1	4.85 (≈ 3.13 µg/mL)	77.5 (≈ 50 µg/mL)		
O=C(O)c1c(=O)c2cc(F)c(N3CCC(n4c(=O)[nH]c5cc(Cl)ccc54)CC3)cc2n2c1sc1ccccc12	2.77 (≈ 1.56 µg/mL)	44.4 (≈ 25 µg/mL)		
O=C(O)c1cn2c(n1)CN(c1cc3c(cc1[N+](=O)[O-])c(=O)c(C(=O)O)c1sc4ccccc4n13)CC2	1.54 (≈ 0.778 µg/mL)	98.2 (≈ 49.6 µg/mL)	124	
CCn1cc(C(=O)O)c(=O)c2cc(F)c(N3CCNC(C)C3)c(F)c21 (centres undefined) [LOMEFLOXACIN]				Activity (Mus musculus [3]): 0.4 mm; Activity (Mus musculus [4]): 0.48 mm; Activity (Mus musculus [5]): 0.53 mm; Activity (Mus musculus [6]): 0.64 mm; Activity (Mus musculus [7]): 0.6 mm; Activity (Mus musculus [8]): Toxic; Activity (Mus musculus [9]): Toxic; Activity (Mus musculus [10]): Toxic; Activity (Mus musculus [11]): Toxic; Activity (Mus musculus [12]): Toxic
NNC(=O)c1ccncc1 [ISONIAZID]	0.36 (≈ 0.0494 µg/mL)	45.6 (≈ 6.25 µg/mL)	> 456	Log10 cfu [13]: 5.86; Log10 cfu [14]: 4.71
CC(C)(C)OC(=O)NC1C2CN(c3cc4c(cc3F)c(=O)c(C(=O)O)c3sc5ccccc5n34)CC21 (centres undefined)	0.37 (≈ 0.189 µg/mL)	6.14 (≈ 3.13 µg/mL)	> 113	IC50 [15]: 50 µg/mL (≈ 98.1 µM)
O=C(O)c1c(=O)c2cc([N+](=O)[O-])c(N3CCC4(CC3)OCCO4)cc2n2c1sc1ccccc12	1.62 (≈ 0.78 µg/mL)	104 (≈ 50 µg/mL)	130	
O=C(O)c1c(=O)c2cc(F)c(N3CCC4(CC3)OCCO4)cc2n2c1sc1ccccc12	0.86 (≈ 0.391 µg/mL)	6.89 (≈ 3.13 µg/mL)	> 138	Activity (Mus musculus [3]): 0.3 mm; Activity (Mus musculus [4]): 0.31 mm; Activity (Mus musculus [5]): 0.3 mm; Activity (Mus musculus [6]): 0.28 mm; Activity (Mus musculus [7]): 0.3 mm; Activity (Mus musculus [8]): Non-toxic; Activity (Mus musculus [9]): Non-toxic; Activity (Mus musculus [10]): Non-toxic; Activity (Mus musculus [11]): Non-toxic; Activity (Mus musculus [12]): Non-toxic
O=C(O)c1c(=O)c2cc([N+](=O)[O-])c(N3CCSCC3)cc2n2c1sc1ccccc12	7.09 (≈ 3.13 µg/mL)	113 (≈ 50 µg/mL)		
